Reference: ChEMBL document CHEMBL3352689 (J Med Chem, 2014)

Columns and labels:
Rattus norvegicus [1] = assay: Toxicity in rat at 200 mg/kg/day; format: organism-based; details: in vivo
[2] = Volume of distribution at steady state in rat at 1 mg/kg, iv; format: ADME, organism-based; set-up: dose 1 mg/kg, route intravenous; details: in vivo, read-out: Vdss
How it was run: (§1)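 Three male animals per species. Dosing was intravenous, with the compound in DMA/PEG400 or DMSO. Steady-state volume of distribution and total body clearance were derived from plasma levels.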

[3] = Total clearance in rat at 1 mg/kg, iv; format: ADME, organism-based; set-up: dose 1 mg/kg, route intravenous; details: in vivo; how it was run: as §1
[4] = Tmax in rat at 10 mg/kg, po; format: ADME, organism-based; set-up: dose 10 mg/kg, route oral; details: in vivo
How it was run: (§2)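 Three male animals per species. The sodium salt was given as a single oral dose in 0.5% methyl cellulose. Plasma Tmax, Cmax, AUC and oral bioavailability were derived.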

[5] = Cmax in rat at 10 mg/kg, po; format: ADME, organism-based; set-up: dose 10 mg/kg, route oral; details: in vivo; how it was run: as §2
[6] = AUC in rat at 10 mg/kg, po; format: ADME, organism-based; set-up: dose 10 mg/kg, route oral; details: plasma; how it was run: as §2
[7] = Oral bioavailability in rat at 10 mg/kg; format: ADME, organism-based; details: in vivo; how it was run: as §2
Rattus norvegicus [8] = assay: Oral bioavailability in rat assessed as 4-[2-({6-Fluoro-2-[({[3-(methyloxy)phenyl]methyl}amino)-carbonyl]-4-oxo-3,4-dihydroquinazolin-5-yl}oxy)ethyl]-benzoic acid at 3 mg/kg; format: ADME, organism-based; details: in vivo
How it was run: (§3)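 The free-acid form was dosed orally in 0.5% methyl cellulose at 3 mg/kg to three male animals. Oral bioavailability was calculated.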

[9] = Volume of distribution at steady state in guinea pig at 1 mg/kg, iv; format: ADME, organism-based, Cavia porcellus; set-up: dose 1 mg/kg, route intravenous; details: in vivo, read-out: Vdss; how it was run: as §1
[10] = Total clearance in guinea pig at 1 mg/kg, iv; format: ADME, organism-based, Cavia porcellus; set-up: dose 1 mg/kg, route intravenous; details: in vivo; how it was run: as §1
[11] = Tmax in guinea pig at 3 mg/kg, po; format: ADME, organism-based, Cavia porcellus; set-up: dose 3 mg/kg, route oral; details: in vivo; how it was run: as §2
[12] = Cmax in guinea pig at 3 mg/kg, po; format: ADME, organism-based, Cavia porcellus; set-up: dose 3 mg/kg, route oral; details: in vivo; how it was run: as §2
[13] = AUC in guinea pig at 3 mg/kg, po; format: ADME, organism-based, Cavia porcellus; set-up: dose 3 mg/kg, route oral; details: plasma; how it was run: as §2
[14] = Oral bioavailability in guinea pig at 3 mg/kg; format: ADME, organism-based, Cavia porcellus; details: in vivo; how it was run: as §2
Cavia porcellus = assay: Oral bioavailability in guinea pig assessed as 4-[2-({6-Fluoro-2-[({[3-(methyloxy)phenyl]methyl}amino)-carbonyl]-4-oxo-3,4-dihydroquinazolin-5-yl}oxy)ethyl]-benzoic acid at 3 mg/kg; format: ADME, organism-based; details: in vivo; how it was run: as §3
[15] = Tmax in rabbit at 10 mg/kg, po; format: ADME, organism-based, Oryctolagus cuniculus; set-up: dose 10 mg/kg, route oral; details: in vivo; how it was run: as §2
[16] = Cmax in rabbit at 10 mg/kg, po; format: ADME, organism-based, Oryctolagus cuniculus; set-up: dose 10 mg/kg, route oral; details: in vivo; how it was run: as §2
[17] = AUC in rabbit at 10 mg/kg, po; format: ADME, organism-based, Oryctolagus cuniculus; set-up: dose 10 mg/kg, route oral; details: plasma; how it was run: as §2
[18] = Oral bioavailability in rabbit at 10 mg/kg; format: ADME, organism-based, Oryctolagus cuniculus; details: in vivo; how it was run: as §2
Oryctolagus cuniculus = assay: Oral bioavailability in rabbit assessed as 4-[2-({6-Fluoro-2-[({[3-(methyloxy)phenyl]methyl}amino)-carbonyl]-4-oxo-3,4-dihydroquinazolin-5-yl}oxy)ethyl]-benzoic acid at 1 mg/kg; format: ADME, organism-based; details: in vivo
How it was run: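 Rabbits, three males, received the free-acid form orally in 0.5% methyl cellulose at 1 mg/kg. Oral bioavailability was calculated.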

[19] = Volume of distribution at steady state in dog at 1 mg/kg, iv; format: ADME, organism-based, Canis lupus familiaris; set-up: dose 1 mg/kg, route intravenous; details: in vivo, read-out: Vdss; how it was run: as §1
[20] = Total clearance in dog at 1 mg/kg, iv; format: ADME, organism-based, Canis lupus familiaris; set-up: dose 1 mg/kg, route intravenous; details: in vivo; how it was run: as §1
[21] = Tmax in dog at 10 mg/kg, po; format: ADME, organism-based, Canis lupus familiaris; set-up: dose 10 mg/kg, route oral; details: in vivo; how it was run: as §2
[22] = Cmax in dog at 10 mg/kg, po; format: ADME, organism-based, Canis lupus familiaris; set-up: dose 10 mg/kg, route oral; details: in vivo; how it was run: as §2
[23] = AUC in dog at 10 mg/kg, po; format: ADME, organism-based, Canis lupus familiaris; set-up: dose 10 mg/kg, route oral; details: plasma; how it was run: as §2
[24] = Oral bioavailability in dog at 10 mg/kg; format: ADME, organism-based, Canis lupus familiaris; details: in vivo; how it was run: as §2
Canis familiaris = assay: Oral bioavailability in dog assessed as 4-[2-({6-Fluoro-2-[({[3-(methyloxy)phenyl]methyl}amino)-carbonyl]-4-oxo-3,4-dihydroquinazolin-5-yl}oxy)ethyl]-benzoic acid at 3 mg/kg; format: ADME, organism-based, Canis lupus familiaris; details: in vivo; how it was run: as §3
Liver = assay: Metabolic stability in guinea pig liver microsomes; format: ADME, Cavia porcellus
How it was run: (§4)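 The free acid was incubated with hepatic microsomes of each species. Stability is reported as clearance in μL/min/mg microsomal protein.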

[25] = Metabolic stability in rabbit liver microsomes; format: ADME, Oryctolagus cuniculus; how it was run: as §4
Liver microsome = assay: Metabolic stability in human liver microsomes; format: ADME; how it was run: as §4
Macaca fascicularis [26] = assay: AUC in monkey at 1 mg/kg, po; details: cynomolgus monkey, plasma
Macaca fascicularis [27] = assay: Tmax in monkey at 1 mg/kg, po; details: cynomolgus monkey, in vivo
Macaca fascicularis [28] = assay: Cmax in monkey at 1 mg/kg, po; details: cynomolgus monkey, in vivo
Macaca fascicularis [29] = assay: Total clearance in monkey at 1 mg/kg, iv; details: cynomolgus monkey, in vivo
Macaca fascicularis [30] = assay: Oral bioavailability in monkey at 1 mg/kg; details: cynomolgus monkey, in vivo
[31] = Total clearance in rabbit at 0.1 mg/kg, iv; details: in vivo
[32] = Metabolic stability in cynomolgus monkey liver microsomes
Macaca fascicularis [33] = assay: Volume of distribution at steady state in monkey at 1 mg/kg, iv; details: cynomolgus monkey, in vivo, read-out: Vdss
[34] = Volume of distribution at steady state in rabbit at 0.1 mg/kg, iv; details: in vivo, read-out: Vdss
Macaca fascicularis [35] = assay: Oral bioavailability in monkey assessed as 4-[2-({6-Fluoro-2-[({[3-(methyloxy)phenyl]methyl}amino)-carbonyl]-4-oxo-3,4-dihydroquinazolin-5-yl}oxy)ethyl]-benzoic acid at 3 mg/kg; details: cynomolgus monkey, in vivo

Structure (SMILES): COc1cccc(CNC(=O)c2nc3ccc(F)c(OCCc4ccc(C(=O)[O-])cc4)c3c(=O)[nH]2)c1.[Na+]
- Activity (Rattus norvegicus [1]): Non-toxic
- Vd [2]: 0.995 L/kg
- clearance [3]: 34.6 mL/min/kg
- Tmax [4]: 0.25 h
- Cmax [5]: 439 ng/mL
- AUC [6]: 1600 ng·h/mL
- bioavailability [7]: 23%
- F (Rattus norvegicus [8]): 4.9%
- Vd [9]: 5.39 L/kg
- clearance [10]: 26.9 mL/min/kg
- Tmax [11]: 0.5 h
- Cmax [12]: 439 ng/mL
- AUC [13]: 1410 ng·h/mL
- bioavailability [14]: 74%
- F (Cavia porcellus): 6.3%
- Tmax [15]: 1.8 h
- Cmax [16]: 2290 ng/mL
- AUC [17]: 15700 ng·h/mL
- bioavailability [18]: 35%
- F (Oryctolagus cuniculus): 11%
- Vd [19]: 0.731 L/kg
- clearance [20]: 3.08 mL/min/kg
- Tmax [21]: 1.7 h
- Cmax [22]: 3870 ng/mL
- AUC [23]: 31800 ng·h/mL
- bioavailability [24]: 58%
- F (Canis familiaris): 3%
- Stability (Liver): 1 µL/min/mg
- Stability [25]: 3 µL/min/mg
- Stability (Liver microsome): 3 µL/min/mg
- AUC (Macaca fascicularis [26]): 456 ng·h/mL
- Tmax (Macaca fascicularis [27]): 2.8 h
- Cmax (Macaca fascicularis [28]): 45 ng/mL
- clearance (Macaca fascicularis [29]): 20.9 mL/min/kg
- bioavailability (Macaca fascicularis [30]): 45%
- clearance [31]: 3.7 mL/min/kg
- Stability [32]: 2 µL/min/mg
- Vd (Macaca fascicularis [33]): 7.03 L/kg
- Vd [34]: 1.14 L/kg
- F (Macaca fascicularis [35]): 1.5%
